# Screens from PubChem BioAssay.
# H69AR growth 86K: growth inhibitors of human H69AR lung tumor cells; H69AR lung tumor viability, ATP luminescence, 72 h; active compounds read low; viability, % at 10 µM; 85,000 tested, 6% active;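 active = viability at or below 40%; inactive = viability above 40%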;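 note: multidrug resistant small cell line overexpressing MRP-1 efflux transporter; 100% = mean luminescence of untreated control wells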
# PTEN del growth: suppresses growth of cells with PTEN deletion; HCT116 PTEN-null viability, CellTiter-Glo, 60 h; active compounds read low; viability, % at 10 µM; 140,000 tested, 1.2% active; AID 827;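 active = viability at or below a set limit, 4 SD under the median of all tested compounds, cut at about 3.7% in these data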;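 note: PTEN knockout HCT116 line with beta catenin targeted HCT116 as companion control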
# Calb biofilm kill: kills Candida albicans biofilms; 85,000 tested, 0.14% active; C. albicans biofilm + clotrimazole, Alamar Blue; inhibition, % at 6 µM;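 active = inhibition above 20%; inactive = inhibition below 20%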;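 note: preformed 24 hr biofilms exposed to compound for 48 hr; 0% = biofilm without compound and 100% = blank killed by clotrimazole plus chlorhexidine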
# Lung fibro prol: blocks proliferation of human lung fibroblasts | 85,000 tested, 1.1% active | viability, % at 10 µM | LL 47 human lung fibroblast viability, ATP luminescence; active compounds read low;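 active = viability at or below 50% in the single dose screen; inactive = viability above 50%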;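 note: compound exposure lasted 72 h before the ATP readout; 100% = median luminescence of untreated cell-only wells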
#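 Benchmarks: Cell-only wells, no compound | Test system: LL 47 human lung fibroblasts, passage 12 or lower | Input: 1,150 cells/well | Measured by: CellTiter-Glo luminescence measuring cellular ATP | Medium: IMEM, 15% FBS supplement | Schedule: Overnight attachment after seeding, then 72 h compound exposure at 37 °C | Doses: Compound addition at 0.1% DMSO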
# bCat KO growth: beta-catenin-lacking colon tumor cell growth suppression; HCT116 beta-catenin knockout viability, CellTiter-Glo, 60 h; active compounds read low; viability, % at 10 µM; 140,000 tested, 1.5% active; AID 818;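 active = viability at or under a set limit, the compound median less 4 SD, cut at about 6% in these data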;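 note: 0% = Hyamine 1622 control at 20 µM and 100% = untreated cell control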
# HUVEC inhibit: blocks proliferation of human endothelial cells. HUVEC proliferation, CellTiter-Glo luminescence, 72 h; active compounds read low. viability, % at 10 µM (by protocol). 86,000 tested, 1.1% active;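 active = viability at or below 30%; inactive = viability above 30%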;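 note: 100% = median luminescence of DMSO-only cell control wells on each plate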
# * hit, by the source's call; / = no result shown. Many of the other results were omitted from the sample, so hits are more common in it than they were.
SMILES,H69AR growth 86K,PTEN del growth,Calb biofilm kill,Lung fibro prol,bCat KO growth,HUVEC inhibit
Cc1cc(Br)ccc1NCc1ccccn1,/,91.2,/,/,82.0,/
Nc1c(C(=O)NCCN2CCOCC2)c2nc3ccccc3nc2n1-c1ccc2c(c1)OCO2,35.5*,81.4,-1.6,75.0,90.5,85.0
Sc1oc(-c2ccccc2)cc1C=Nc1ccccc1,25.9*,94.3,0.7,102.7,91.9,69.3
O=C(COc1ccccc1-c1ccccc1)N/N=C/c1cccc2ccccc12,/,4.0,/,/,4.3*,/
CSc1nn(CCc2ccncc2)c(=S)s1,63.0,77.6,-4.6,89.7,58.8,88.2
CCN(CC)c1ccc(C(=O)NC(=S)Nc2cc(S(=O)(=O)N3CCOCC3)ccc2-n2cncn2)cc1,/,65.6,/,/,94.3,/
COc1cc(NC(=O)c2ccc3c(c2)OCO3)c2ncccc2c1,47.0,61.6,0.5,88.2,72.4,73.8
CCC(=O)Nc1cccc(C(=O)/C=C/c2ccccc2)c1,/,1.4*,/,/,1.6*,/
CCCSc1cc(NCCOC(C)=O)c([N+](=O)[O-])c2nonc12,/,89.0,/,/,90.8,/
Cc1cc2c(cc1C)N(C(=O)CSc1nncn1C)C(C)(C)c1ssc(=S)c1-2,70.2,94.8,4.5,97.8,90.2,94.8
COc1ccc(C(=O)NC2(C(F)(F)F)NC(=O)N(CCCc3ccccc3)C2=O)cc1OC (stereo not given),/,89.9,/,/,90.8,/
COc1cc(OC)c(C(=O)OC(C)C(=O)Nc2cccc(C(F)(F)F)c2)cc1OC (stereo not given),/,87.8,/,/,85.8,/
Cc1ccc(NC(=O)c2ccc(Cl)c(N3C(=O)C=CC3=O)c2)cc1,/,101.0,/,/,101.2,/
O=S(=O)(CCSc1nc2ccccc2s1)c1nc2ccccc2s1,1.5*,3.3*,0.4,34.7*,3.9*,14.0*
Cc1ccccc1Cn1ccc(NC(=O)CCSc2nc(-c3ccco3)cc(C(F)(F)F)n2)n1,91.3,100.6,10.1,97.7,100.2,75.5
O=c1oc2ccccc2c(Nc2ccc(O)cc2)c1[N+](=O)[O-],80.9,57.7,3.5,99.5,47.9,96.5
COc1ccc(/C=N/NC(=O)COc2ccccc2-c2ccccc2)cc1,/,16.7,/,/,14.9,/
Cc1ccccc1NC(=O)CSc1nc(N)c(C#N)c(-c2cccs2)c1C#N,27.0*,88.3,5.3,55.2,78.7,59.4
Oc1oc(-c2ccccc2)nc1C=Nc1ccccc1,89.7,87.7,0.5,106.6,94.8,98.2
O=S(=O)(Nc1nc2ccccc2nc1NCc1ccco1)c1ccc(Cl)cc1,89.4,76.5,4.5,90.7,75.6,83.8
CN1CC=C2C(C#N)=C(N)C(C#N)(C#N)C(CCc3ccccc3)C2C1 (stereo not given),58.8,85.7,11.9,93.0,94.4,80.4
CC1CCc2cc(F)ccc2N1C(=O)CSc1nnc2c3ccccc3n(C)c2n1 (stereo not given),/,87.6,/,/,84.0,/
CCOC(=O)c1sc2nc(C(C)C)c3c(c2c1N)CC(C)(C)OC3,50.5,16.9,-5.4,47.6*,19.0,64.1
O=C(CC1SC(=NCCc2ccccc2)N(/N=C/c2cccs2)C1=O)Nc1ccc(Cl)cc1 (stereo not given),/,48.2,/,/,59.2,/
N#C/C(=C\c1ccc(-c2cccc(Cl)c2)o1)C(=O)Nc1cccc2cccnc12,14.6*,104.9,2.5,96.5,114.3,80.1
SMILES,H69AR growth 86K,PTEN del growth,Calb biofilm kill,Lung fibro prol,bCat KO growth,HUVEC inhibit
COc1ccccc1-c1cc(C(F)(F)F)nc(S(=O)(=O)CCCC(=O)Nc2cc(C)on2)n1,/,2.0*,/,/,4.0*,/
Cc1cc(C)nc(N2CCCC(C(=O)NCCC3=CCCCC3)C2)n1 (stereo not given),95.1,90.8,8.7,104.5,103.1,103.6
N/C(Cc1ccc(Cl)cc1)=N\OC(=O)c1ccc2ccccc2c1,3.2*,57.3,8.5,83.0,55.0,5.6*
O=C(COc1ccc(-c2ccccc2)cc1)N1CCN(S(=O)(=O)Cc2ccccc2)CC1,26.3*,30.4,4.1,52.3,25.6,48.8
Cc1ccc(S(=O)(=O)N2CCN(Cc3ccccc3)CC2)c(C)c1N(C)S(=O)(=O)c1ccccc1,/,71.4,/,/,73.5,/
Cc1ccc(C2C(C#N)=C(N)Oc3cc4c(cc32)OCO4)cc1 (stereo not given),15.5*,16.8,7.3,76.1,19.5,73.9
CN1CC=C2C(C#N)=C(N)C(C#N)(C#N)[C@H](c3cccs3)[C@H]2C1,34.9*,78.5,6.8,84.9,75.6,90.5
CCCOC(=O)c1cccc(NC(=O)c2cccnc2)c1,78.6,103.9,8.8,98.1,102.2,105.2
Cc1ccc(S(=O)(=O)/N=C(\Sc2ccccc2)c2ccccc2)cc1,40.7,91.7,1.1,60.3,86.7,35.5
CCC(C)(C(=O)NC1CCCCC1)N(C(=O)Cc1cccs1)c1ccccc1 (stereo not given),/,73.6,/,/,72.3,/
C=C1[C@@H](C)C2[C@H](Cc3ccccc3)NC(=O)[C@]23OC(=O)CC[C@H](O)CCC[C@H](C)C/C=C/[C@H]3[C@@H]1O (stereo not given in full),37.9*,/,1.0,25.1*,/,15.3*
CC1Cc2ccccc2N1C(=O)CSc1nnc2c(n1)[nH]c1ccc(F)cc12 (stereo not given),37.5*,7.0,-1.8,100.1,35.6,53.5
O=C(/C=C/c1ccc2c(c1)OCO2)Nc1nc(-c2ccc(F)cc2F)cs1,/,11.7,/,/,5.8*,/
COc1ccc(-c2nnc3ccc(SCC(=O)N4CCN(c5ccccc5)CC4)nn23)cc1OC,71.4,/,5.8,96.2,/,77.7
C=CCn1cccc(/C=C/C(=O)c2ccc(C(C)(C)C)cc2)c1=S,/,1.8*,/,/,1.4*,/
Cc1ccc(-c2cc(C(F)F)n3ncc(C(=O)N4CCN(c5cccc(C)c5C)CC4)c3n2)cc1,80.6,7.6,-0.9,100.8,3.2*,81.4
COC(=O)c1ccc(CC(=O)c2c(C)cc(O)cc2O)o1,92.7,111.9,1.4,108.3,92.5,107.3
Nc1c(C(=O)NCCN2CCOCC2)c2nc3ccccc3nc2n1CCc1ccccc1F,26.3*,3.8*,5.0,92.1,3.6*,43.1
Cc1cccc(-n2ncc3c(NCc4ccco4)ncnc32)c1,26.3*,31.6,3.3,89.0,24.3,73.4
O=C(COc1ccc(/C=N/NC(=O)c2cc3ccccc3o2)cc1Cl)Nc1ccccc1,/,1.5*,/,/,2.8*,/
Oc1ccc(-c2nnc(SCC3CCCCC3)o2)cc1,34.6*,106.8,0.6,102.3,96.0,86.7
CCC(Sc1nc(-c2ccccc2)c(C#N)c(=O)[nH]1)C(=O)Nc1nnc(C)s1 (stereo not given),/,103.0,/,/,101.3,/
CC(Oc1ccc(Cl)cc1Cl)c1nc(-c2ccc(NC(=O)c3ccccn3)cc2)no1 (stereo not given),28.6*,53.2,7.2,88.5,54.9,44.9
Cc1ccc2c(C)ccc(O)c2n1,29.4*,54.6,8.3,88.5,36.3,17.1*
CC1CCC(NC(=O)C2c3ccccc3C(=O)N2Cc2cccs2)CC1 (stereo not given),/,72.1,/,/,81.3,/
COc1ccc(OC)c(-n2nnnc2SCC(=O)Nc2nc(C)c(C)s2)c1,20.3*,71.7,3.4,96.9,76.1,78.5
